Experimental data from different studies.
Lines come from different studies, so protocols differ.
CHEK1: Serine/threonine-protein kinase Chk1 (CHEK1, Homo sapiens, UniProt O14757)
PPARG: Peroxisome proliferator-activated receptor gamma (PPARG, Homo sapiens, UniProt P37231)

CCCCOc1nc(N)c2[nH]c(=O)n(CCN)c2n1  EC50 (Toll-like receptor 8 (TLR8, Homo sapiens, UniProt Q9NR97); reporter gene, agonist): 209 µM
Cc1noc(C)c1-c1ccc(-c2nc3cnccn3c2NC(C)(C)C)cc1  Kd (Bromodomain and PHD finger-containing protein 3 (BRPF3, Homo sapiens, UniProt Q9ULD4); cell-free assay, competition with immobilised ligand): 40 µM
Cc1cc2nc3c(=O)[nH]c(=O)nc-3n(C[C@H](O)[C@H](O)[C@H](O)COP(=O)(O)OP(=O)(O)OC[C@H]3O[C@@H](n4cnc5c(N)ncnc54)[C@H](O)[C@@H]3O)c2cc1C  Kd (YTH domain-containing family protein 2 (YTHDF2, Homo sapiens, UniProt Q9Y5A9); binding; lysate): 0.062 µM
CCCCCCCCCCCCCCCCC#CC(=O)O  EC50 (DNA topoisomerase 1 (TOP1, Homo sapiens, UniProt P11387); enzyme activity, inhibitor): 20.5 µM
CCn1cncc1Cn1c(CN2CCC(c3cccc(OCc4ccc(F)cc4F)n3)CC2)nc2ccc(C(=O)O)cc21  EC50 (Glucagon-like peptide 1 receptor (GLP1R, Homo sapiens, UniProt P43220, L260F); cAMP, agonist, TR-FRET): 9e-05 µM
CCOC(=O)CCCCCOc1ccc(Cl)cc1NC(=O)Nc1cnc(C#N)cn1  IC50 (CHEK1; enzyme activity, inhibitor): 380 nM
O=C(CCCCCCC(=O)Nc1ccc([C@H]2O[C@@H](CSc3nc(-c4ccccc4)c(-c4ccccc4)o3)C[C@@H](c3ccc(CO)cc3)O2)cc1)NO  Kd (Histone deacetylase 5 (HDAC5, Homo sapiens, UniProt Q9UQL6); cell-free assay): > 30.2 µM
COc1ccc(-c2nsc(NC(=O)[C@@H]3C[C@H]3C)c2C)cc1  EC50 (Metabotropic glutamate receptor 5 (GRM5, Homo sapiens, UniProt P41594); calcium signal, agonist): > 25 µM
Cc1ccc(-c2ccc(F)cc2COc2ccc(CCC(=O)O)cc2)cc1  EC50 (PPARG; reporter gene, agonist, luciferase): > 100 µM
Cc1cnc(-c2ccc(-c3ccc(NC(=O)Nc4c(F)cc(F)cc4F)cc3F)c3c2C(=O)NC3)[nH]1  Kd (Discoidin domain-containing receptor 2 (DDR2, Homo sapiens, UniProt Q16832); binding, competition with immobilised ligand): 0.003 µM
OCc1ccc2c(c1)-c1n[nH]c(-c3ccc(-c4ccc(O)cc4)cc3)c1C2  IC50 (CHEK1; enzyme activity, inhibitor): 4.4 nM
CCOCc1nc(O)c(-c2nnc(Cc3ccc(Cl)cn3)o2)c(O)c1-c1c(OC)cccc1OC  EC50 (Apelin receptor (Rattus norvegicus, UniProt Q9JHG3); cAMP, agonist): 2e-05 µM
COC(=O)Cc1ccc2c(c1)NC(=O)c1ccc(-c3cc(OC)ncc3C)cc1N2  IC50 (CHEK1; enzyme activity, inhibitor): 7.79 nM
CC1(C)C=Cc2c(ccc3c2OC[C@@H](c2ccc(O)cc2O)C3)O1  Kd (PPARG; binding, ITC): 14.6 µM
COc1cc(NC(=O)CCCCCCC(=O)O)c(Cl)cc1NC(=O)Nc1cnc(C#N)cn1  IC50 (CHEK1; enzyme activity, inhibitor): 57.9 nM
CC[C@@H](Oc1cccc(CN(CCCOc2ccc(OC)cc2)c2nc3ccccc3o2)c1)C(=O)O  Kd (PPARG; binding, ITC): 9.03 µM
